From PubChem BioAssay come the findings set out here.

The source made the active and inactive calls. Unless noted, no stated cut-off is given here; in the data, active means inhibition above about 30%; inactive means the rest.

Test [1] is described as follows: reducers of endogenous Her2 protein level, primary screen, SKBR3 breast tumor cells, AlphaScreen, ATP viability (AID 461;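 active means Her2 level under about 52% in both replicate screens, with viability over 70% of control, limit read from the data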;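 on Her2 level: lower value means less Her2 protein in the cells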;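 on viability: percent of carrier control wells set as 100% viability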). The settings on record: 18-24 h, measured here: SKBR3 viability, ATP luminescence, at 10 µM.
Test [2] concerns the target Receptor tyrosine-protein kinase erbB-2 (Homo sapiens) (UniProt P04626). The test is described as above. The following applies: 18-24 h, at 10 µM, stronger effect = lower value.
Test [3] can be described thus: SK-BR-3 cell growth inhibitors, pilot screen, 24 h, human (AID 572;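 active means viability at or below 10% of carrier control in both of two separate runs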;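 further: compound exposure lasted between 18 and 24 h rather than exactly 24 h; 100% = carrier-treated control wells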). The following applies: SK-BR-3 viability, CellTiter-Glo luminescence, at 10 µM, stronger effect = lower value. Background: In ATP-based viability assays light output follows the ATP content of the culture.
A short description of test [4]: HUVEC growth inhibition – cell-based, human, primary screen (AID 575;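 active means viability at or below 30% in both replicate assays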;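 further: 100% = median of untreated cell wells with 0.1% DMSO on each plate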). The settings on record: HUVEC proliferation, CellTiter-Glo luminescence, 72 h; at 10 µM; stronger effect = lower value. The gist of the method: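 System: primary human umbilical vein endothelial cells; Quantity: 1250 endothelial cells in each well; Buffer or medium: supplemented EBM, 2% fetal bovine serum; Doses: one dose, 10 µM final, 0.1% DMSO; Incubation: 72 h compound incubation; Technique: ATP-based CellTiter-Glo luminescent read; Evaluation: percent of median DMSO-control luminescence; Controls: vehicle and MePR control wells.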

A short description of test [5]: growth inhibitors of H69AR lung tumor, primary screen, human, duplicate replicates (AID 580;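 active means viability at or under a set limit in both replicates, limit being median viability minus 3 SD, cut at about 48% in these data, passing the limit was not always enough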;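 further: 100% = mean luminescence of untreated wells and 0% = no signal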). The settings on record: H69AR lung tumor cells viability, ATP luminescence, 72 h; at 10 µM; stronger effect = lower value.
The nature of test [6]: reversal of MRP1-mediated doxorubicin resistance, pilot screen, H69AR cells, doxorubicin co-treatment (AID 601;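 active means viability loss from added drug above about 55%, and viability with drug at most 40%, in both replicates, limit read from the data, passing the limit was not always enough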). The settings on record: CellTiter-Glo, 72 h, at 10 µM; for differential viability (reversal): stronger effect = higher value.
Test [7] is described as follows: 384-well plate pilot, post-Golgi transport modulator project, inhibition of yeast transport mutant growth (AID 636; in the data active means inhibition above about 31%). The following applies: absorbance 615 nm, about 18 h, stronger effect = higher value.
Test [8] can be described thus: growth suppression of yeast trafficking mutant, preliminary HTS, modulators of trafficking downstream of Golgi apparatus project, 1536-format plate, OD 615 nm (AID 637). The following applies: yeast transport mutant growth, absorbance 615 nm, 18 h; stronger effect = higher value.
Where [9] appears, read: H69AR cells + 2 uM doxorubicin, measured here: viability with 2 uM doxorubicin, stronger effect = lower value.
Setting [10] is: H69AR cells, compound alone cytotoxicity.

Receptor tyrosine-protein kinase erbB-2 (Homo sapiens), sequence (P04626 whole entry, looked up): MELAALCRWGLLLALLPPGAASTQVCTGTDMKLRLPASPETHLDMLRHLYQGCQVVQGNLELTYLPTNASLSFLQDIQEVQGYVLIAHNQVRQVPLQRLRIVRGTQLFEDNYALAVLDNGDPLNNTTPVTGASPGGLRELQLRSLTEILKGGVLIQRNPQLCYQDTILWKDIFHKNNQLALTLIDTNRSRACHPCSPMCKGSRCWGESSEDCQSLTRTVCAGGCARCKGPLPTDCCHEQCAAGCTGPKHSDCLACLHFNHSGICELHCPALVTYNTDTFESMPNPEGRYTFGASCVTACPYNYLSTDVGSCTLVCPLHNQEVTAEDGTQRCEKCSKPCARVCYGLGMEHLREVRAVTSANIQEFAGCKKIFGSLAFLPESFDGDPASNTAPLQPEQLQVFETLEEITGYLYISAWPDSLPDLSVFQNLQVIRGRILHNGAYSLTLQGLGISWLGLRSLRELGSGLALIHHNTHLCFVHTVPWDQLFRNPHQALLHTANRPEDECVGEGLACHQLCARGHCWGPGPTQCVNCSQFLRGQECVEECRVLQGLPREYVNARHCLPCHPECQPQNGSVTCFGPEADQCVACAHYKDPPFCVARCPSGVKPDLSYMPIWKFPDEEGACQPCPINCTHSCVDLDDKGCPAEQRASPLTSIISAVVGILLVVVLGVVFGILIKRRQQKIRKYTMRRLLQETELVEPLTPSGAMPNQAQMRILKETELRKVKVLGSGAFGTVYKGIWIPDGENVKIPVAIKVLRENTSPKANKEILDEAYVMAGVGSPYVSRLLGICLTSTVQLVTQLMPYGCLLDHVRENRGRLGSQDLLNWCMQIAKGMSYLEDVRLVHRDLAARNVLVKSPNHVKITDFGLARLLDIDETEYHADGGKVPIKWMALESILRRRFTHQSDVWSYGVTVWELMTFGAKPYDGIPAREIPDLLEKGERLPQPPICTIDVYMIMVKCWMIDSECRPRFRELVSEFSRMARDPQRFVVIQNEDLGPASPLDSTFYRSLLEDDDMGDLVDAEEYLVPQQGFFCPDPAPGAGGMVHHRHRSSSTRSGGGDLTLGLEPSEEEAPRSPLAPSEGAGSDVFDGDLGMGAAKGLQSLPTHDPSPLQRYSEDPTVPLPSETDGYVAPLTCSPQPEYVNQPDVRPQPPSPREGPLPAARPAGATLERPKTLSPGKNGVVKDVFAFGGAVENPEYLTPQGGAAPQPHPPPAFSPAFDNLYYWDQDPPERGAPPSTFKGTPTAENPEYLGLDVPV

The term viability denotes a read-out of living cells in per cent, often relative to untreated cells. Usually inhibition stands for the change of the read-out against control, counted positive when it falls. Consider `c1cncc(-c2nnc(SCCSc3nnc(-c4cccnc4)o3)o2)c1`, for which the viability is 99.5% in test [1]; 99.5% (inactive) in test [3]; 98.7% (inactive) in test [4]; 91.9% (inactive) in test [5]; 91.8% in test [6] (setting [9]); 91.9% in test [6] (setting [10]). The Her2 level in test [2] was 93% (inactive). In addition, in test [6] (H69AR cells + 2 uM doxorubicin), the differential viability (reversal) was 0.085% (inactive). Also, the inhibition in test [7] was -5.68% (inactive); in test [8] it was -2.17% (inactive).
As to `Cc1cccc(C)c1NC(=O)N1CCN(C2CCCCC2)CC1`, the viability in test [1] is 111%; in test [3], 111% (inactive); in test [4], 109% (inactive); in test [5], 104% (inactive); in test [6] (setting [9]), 91.6%; in test [6] (setting [10]) it was 104%. In addition, the Her2 level in test [2] was 92.5% (inactive). The differential viability (reversal) in test [6] (H69AR cells + 2 uM doxorubicin) is 12.6% (inactive). Further, the inhibition in test [7] was -8.03% (inactive); in test [8], -2.55% (inactive).
For the molecule `O=C(CCNS(=O)(=O)c1ccc(Cl)cc1)NCc1ccccn1`, the viability in test [1] is 97.5%; in test [3], 97.5% (inactive); in test [4] it was 81.4% (inactive); in test [5], 89.7% (inactive); in test [6] (setting [9]), 96.7%; in test [6] (setting [10]), 89.7%. Further, the Her2 level in test [2] is 75.5% (inactive). Also, the differential viability (reversal) in test [6] (H69AR cells + 2 uM doxorubicin) is -6.95% (inactive). Moreover, the inhibition in test [7] was -5.26% (inactive); in test [8] it was -1.83% (inactive).
For the molecule `Cc1cc(C(=O)CSc2nnc(-c3ccco3)o2)c(C)n1CC1COc2ccccc2O1` (stereo not given), the viability in test [1] is 91.5%; in test [3] it was 91.5% (inactive); in test [4], 74.3% (inactive); in test [5], 89% (inactive); in test [6] (setting [9]) it was 98.8%; in test [6] (setting [10]) it was 89%. Besides, the Her2 level in test [2] is 94% (inactive). Besides, the differential viability (reversal) in test [6] (H69AR cells + 2 uM doxorubicin) is -9.8% (inactive). The inhibition is -2.67% (inactive) in test [7] and -9.52% (inactive) in test [8].
In the case of `COc1ccc2cc(C#N)c(SCC(=O)N3CCCC3)nc2c1`, the viability in test [1] is 97%; in test [3] it was 97% (inactive); in test [4], 90.4% (inactive); in test [5], 70.2% (inactive); in test [6] (setting [9]) it was 75.5%; in test [6] (setting [10]), 70.2%. The Her2 level in test [2] is 81% (inactive). In addition, the differential viability (reversal) in test [6] (H69AR cells + 2 uM doxorubicin) was -5.28% (inactive). In addition, the values for the inhibition in test [7] and in test [8] were 0.95% (inactive) and -5.08% (inactive), respectively.
For `Cc1ccc(-c2cc(C(=O)Nc3cc(C)ccc3C)[nH]n2)c(O)c1`, the viability in test [1] was 102%; in test [3], 102% (inactive); in test [4] it was 109% (inactive); in test [5] it was 92.4% (inactive); in test [6] (setting [9]), 89.6%; in test [6] (setting [10]), 92.4%. For the same molecule, the Her2 level in test [2] was 88% (inactive). For the same molecule, in test [6] (H69AR cells + 2 uM doxorubicin), the differential viability (reversal) was 2.75% (inactive). Further, the inhibition in test [7] is -3.16% (inactive); in test [8], -1.9% (inactive).
On to `Cc1onc(-c2ccccc2Cl)c1C(=O)Nc1cccc(-c2cn3cccnc3n2)c1`, for which the viability in test [1] was 104%; in test [3], 104% (inactive); in test [4], 71.4% (inactive); in test [5], 85.6% (inactive); in test [6] (setting [9]) it was 84.5%; in test [6] (setting [10]), 85.6%. Further, in test [2], the Her2 level was 84% (inactive). Also, the differential viability (reversal) in test [6] (H69AR cells + 2 uM doxorubicin) is 1.15% (inactive). Further, the inhibition in test [7] is -5.39% (inactive); in test [8] it was -1.82% (inactive).
For the molecule `CCOCCCNC(=O)C1CCC(=O)N1CCc1ccccc1` (stereo not given), the viability in test [1] is 100%; in test [3], 100% (inactive); in test [4], 84.7% (inactive); in test [5] it was 98.3% (inactive); in test [6] (setting [9]) it was 111%; in test [6] (setting [10]), 98.3%. For the same molecule, in test [2], the Her2 level was 95.5% (inactive). Further, in test [6] (H69AR cells + 2 uM doxorubicin), the differential viability (reversal) was -12.8% (inactive). Moreover, the figures for the inhibition in test [7] and in test [8] were -3.42% (inactive) and -5.32% (inactive), respectively.
Consider `CCOc1ccc(C(=O)N2CCN(c3ccccc3)CC2)cc1OCC`, for which the viability in test [1] is 104%; in test [3], 104% (inactive); in test [4], 90% (inactive); in test [5], 83.5% (inactive); in test [6] (setting [9]), 98.3%; in test [6] (setting [10]) it was 83.5%. The Her2 level in test [2] is 102% (inactive). The differential viability (reversal) in test [6] (H69AR cells + 2 uM doxorubicin) is -14.8% (inactive). The inhibition in test [7] was 2.47% (inactive); in test [8] it was 9.51% (inactive).
Consider `CCC1CCCCN1C(=O)Cn1c(C(=O)OC)cc2sc(Cl)cc21` (stereo not given), for which the viability in test [1] is 76.5%; in test [3], 76.5% (inactive); in test [4], 89.2% (inactive); in test [5] it was 71.4% (inactive); in test [6] (setting [9]), 88.4%; in test [6] (setting [10]), 71.4%. The Her2 level in test [2] is 103% (inactive). The differential viability (reversal) in test [6] (H69AR cells + 2 uM doxorubicin) was -17% (inactive). Also, the inhibition is -0.64% (inactive) in test [7] and -0.67% (inactive) in test [8].
For the molecule `Cc1nn(C)c(C)c1CN(C)C(=O)c1cc2nc(-c3ccco3)cc(C(F)(F)F)n2n1`, the viability is 77% in test [1]; 77% (inactive) in test [3]; 109% (inactive) in test [4]; 86.6% (inactive) in test [5]; 85.9% in test [6] (setting [9]); 86.6% in test [6] (setting [10]). Besides, the Her2 level in test [2] was 94.5% (inactive). In test [6] (H69AR cells + 2 uM doxorubicin), the differential viability (reversal) is 0.655% (inactive). Further, the inhibition was 1.67% (inactive) in test [7] and -9.33% (inactive) in test [8].
Consider `CCc1ccccc1OCCCCCNCCO`, for which the viability in test [1] is 85.5%; in test [3], 85.5% (inactive); in test [4], 93.3% (inactive); in test [5], 81.8% (inactive); in test [6] (setting [9]), 87.4%; in test [6] (setting [10]), 81.8%. Also, the Her2 level in test [2] was 91% (inactive). The differential viability (reversal) in test [6] (H69AR cells + 2 uM doxorubicin) is -5.63% (inactive). Moreover, the results for the inhibition in test [7] and in test [8] were -2.05% (inactive) and -1.5% (inactive), respectively.
As to `O=C(CCOc1ccccc1)NCc1ccccc1`, the viability in test [1] was 122%; in test [3] it was 122% (inactive); in test [4], 89.9% (inactive); in test [5] it was 89.6% (inactive); in test [6] (setting [9]) it was 90%; in test [6] (setting [10]) it was 89.6%. Besides, the Her2 level in test [2] was 102% (inactive). In addition, the differential viability (reversal) in test [6] (H69AR cells + 2 uM doxorubicin) was -0.41% (inactive). Also, the inhibition in test [7] is 4.03% (inactive); in test [8], 28.9% (inactive).
